Experimental data as given in ChEMBL document CHEMBL5696442, “Discovery of type II inhibitors of TGFβ-activated kinase 1 (TAK1) and mitogen-activated protein kinase kinase kinase kinase 2 (MAP4K2)” (J Med Chem, 2015).
Activity calls are given as the source filed them. The calls are words filed in the database; no cut-off is given here.

Experiments:
[1] = target: Ephrin type-A receptor 1 (Homo sapiens) (UniProt P21709); test: Inhibition of EPHA1 (unknown origin) at 10 uM by Ambit Kinomescan binding assay
[2] = target: Insulin-like growth factor 1 receptor (Homo sapiens) (UniProt P08069); test: Inhibition of IGF1R (unknown origin) at 10 uM by Ambit Kinomescan binding assay
[3] = target: Myosin-IIIb (Homo sapiens) (UniProt Q8WXR4); test: Inhibition of MYO3B (unknown origin) at 10 uM by Ambit Kinomescan binding assay relative to control
[4] = target: Mitogen-activated protein kinase kinase kinase kinase 4 (Homo sapiens, UniProt O95819); test: Inhibition of ZC1/HGK K1 labeling site harbouring TGQLAAIKVMDVTEDEEEEIKLEINMLKK in human Huh-7 cells at 10 uM by KiNativ Profiling analysis relative to control; assay type: cell-based
[5] = target: DNA-dependent protein kinase catalytic subunit (Homo sapiens) (UniProt P78527); test: Inhibition of PRKDC ATP labeling site harbouring KGGSWIQEINVAEK in human Huh-7 cells at 10 uM by KiNativ Profiling analysis relative to control; assay type: cell-based
[6] = target: T1, Aurora kinase A (Homo sapiens) (UniProt O14965); test: Inhibition of AurA K2 labeling site harbouring DIKPENLLLGSAGELK in human Huh-7 cells at 1 uM by KiNativ Profiling analysis relative to control; assay type: cell-based
T1 sequence (whole entry): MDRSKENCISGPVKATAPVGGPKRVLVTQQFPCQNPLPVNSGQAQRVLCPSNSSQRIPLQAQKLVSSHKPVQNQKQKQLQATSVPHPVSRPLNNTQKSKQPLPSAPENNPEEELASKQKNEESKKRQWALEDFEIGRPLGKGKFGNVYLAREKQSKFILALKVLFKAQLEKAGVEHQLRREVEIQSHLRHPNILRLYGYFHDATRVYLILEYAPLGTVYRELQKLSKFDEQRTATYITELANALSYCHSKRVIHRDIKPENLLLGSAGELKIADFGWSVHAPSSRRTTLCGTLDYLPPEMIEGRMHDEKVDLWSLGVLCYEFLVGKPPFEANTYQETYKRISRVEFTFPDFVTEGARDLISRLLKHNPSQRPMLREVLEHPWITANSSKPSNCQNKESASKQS

[7] = target: Discoidin domain-containing receptor 2 (Homo sapiens) (UniProt Q16832); test: Inhibition of DDR2 (unknown origin) at 10 uM by Ambit Kinomescan binding assay relative to control; values are per cent of control
[8] = tested on: Tyrosine-protein kinase ABL1 (Homo sapiens), P00519 [T315I]; test: Inhibition of ABL1 T315I mutant (unknown origin) at 10 uM by Ambit Kinomescan binding assay relative to control; values are per cent of control
[9] = tested on: Epidermal growth factor receptor (Homo sapiens), P00533 [L858R,T790M]; test: Inhibition of EGFR L858R/T790M mutant (unknown origin) at 1 uM by Ambit Kinomescan binding assay relative to control
[10] = target: Protein-tyrosine kinase 2-beta (Homo sapiens) (UniProt Q14289); test: Inhibition of PYK2 (unknown origin) at 1 uM by Ambit Kinomescan binding assay relative to control
[11] = target: DNA-PK/Ku70/Ku85 (Homo sapiens) (UniProt P78527+P12956+P13010); test: Inhibition of DNAPK ATP labeling site harbouring KGGSWIQEINVAEK in human A-375 cells at 5 uM by KiNativ Profiling analysis relative to control; assay type: cell-based
How it was run: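 Live A375 melanoma cells were treated with compound at 0.5 or 5 μM, then lysed. Lysates were labeled with a lysine-reactive ATP or ADP-biotin probe. The read-out was protection of each kinase probe-labeling site from labeling, relative to control.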

[12] = target: Putative phosphatidylinositol 4-kinase alpha-like protein P2 (Homo sapiens) (UniProt A4QPH2); test: Inhibition of PI4KAP2 ATP labeling site in human A-375 cells at 0.5 uM by KiNativ Profiling analysis relative to control; assay type: cell-based
[13] = target: Serine/threonine-protein kinase mTOR (Homo sapiens) (UniProt P42345); test: Inhibition of FRAP ATP labeling site in human A-375 cells at 0.05 uM by KiNativ Profiling analysis relative to control; assay type: cell-based
[14] = target: Mitogen-activated protein kinase kinase kinase 11 (Homo sapiens) (UniProt Q16584); test: Inhibition of MLK3 Lys2 labeling site in human A-375 cells at 0.05 uM by KiNativ Profiling analysis relative to control; assay type: cell-based
[15] = target: Tyrosine-protein kinase Blk (Homo sapiens) (UniProt P51451); test: Inhibition of BLK (unknown origin) at 1 uM by Ambit Kinomescan binding assay relative to control; values are per cent of control
[16] = tested on: Tyrosine-protein kinase ABL1 (Homo sapiens), P00519 [T315I]; test: Inhibition of phosphorylated ABL1 T315I mutant (unknown origin) at 1 uM by Ambit Kinomescan binding assay relative to control; values are per cent of control
[17] = target: Serine/threonine-protein kinase mTOR (Homo sapiens) (UniProt P42345); test: Inhibition of FRAP ATP labeling site in human Huh-7 cell lysate at 1 uM by KiNativ Profiling analysis relative to control; assay type: subcellular
[18] = target: Cyclin-dependent kinase 7 (Homo sapiens) (UniProt P50613); test: Inhibition of CDK7 Lys2 labeling site in human Huh-7 cells at 1 uM by KiNativ Profiling analysis relative to control; assay type: cell-based
[19] = target: Serine/threonine-protein kinase WNK4 (Homo sapiens) (UniProt Q96J92); test: Inhibition of Wnk4 Lys2 labeling site in human Huh-7 cells at 1 uM by KiNativ Profiling analysis relative to control; assay type: cell-based

Chain of Mitogen-activated protein kinase kinase kinase 11 (Homo sapiens) (Q16584 whole entry, looked up): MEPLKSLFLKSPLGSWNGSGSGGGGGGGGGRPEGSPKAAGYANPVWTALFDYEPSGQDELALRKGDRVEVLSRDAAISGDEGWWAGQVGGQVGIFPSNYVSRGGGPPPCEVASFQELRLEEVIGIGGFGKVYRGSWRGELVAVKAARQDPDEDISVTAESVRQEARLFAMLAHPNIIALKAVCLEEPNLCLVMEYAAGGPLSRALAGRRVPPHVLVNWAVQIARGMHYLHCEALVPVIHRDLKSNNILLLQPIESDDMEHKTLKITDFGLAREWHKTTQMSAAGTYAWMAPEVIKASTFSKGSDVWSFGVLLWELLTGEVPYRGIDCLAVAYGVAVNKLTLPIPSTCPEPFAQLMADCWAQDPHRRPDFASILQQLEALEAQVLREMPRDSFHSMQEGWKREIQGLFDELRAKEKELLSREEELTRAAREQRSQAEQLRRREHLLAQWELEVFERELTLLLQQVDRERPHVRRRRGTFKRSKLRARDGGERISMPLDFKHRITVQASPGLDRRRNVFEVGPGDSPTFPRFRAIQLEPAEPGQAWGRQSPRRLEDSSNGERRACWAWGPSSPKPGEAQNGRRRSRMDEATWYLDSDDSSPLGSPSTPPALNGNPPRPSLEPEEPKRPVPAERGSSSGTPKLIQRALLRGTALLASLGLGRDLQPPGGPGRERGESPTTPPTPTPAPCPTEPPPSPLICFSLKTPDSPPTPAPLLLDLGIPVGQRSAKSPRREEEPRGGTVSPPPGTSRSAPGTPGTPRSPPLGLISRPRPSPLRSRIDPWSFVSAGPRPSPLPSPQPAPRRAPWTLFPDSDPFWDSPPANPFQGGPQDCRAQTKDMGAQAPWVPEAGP
Chain of Epidermal growth factor receptor (Homo sapiens), P00533 [L858R,T790M] (P00533 whole entry T790M/L858R, looked up): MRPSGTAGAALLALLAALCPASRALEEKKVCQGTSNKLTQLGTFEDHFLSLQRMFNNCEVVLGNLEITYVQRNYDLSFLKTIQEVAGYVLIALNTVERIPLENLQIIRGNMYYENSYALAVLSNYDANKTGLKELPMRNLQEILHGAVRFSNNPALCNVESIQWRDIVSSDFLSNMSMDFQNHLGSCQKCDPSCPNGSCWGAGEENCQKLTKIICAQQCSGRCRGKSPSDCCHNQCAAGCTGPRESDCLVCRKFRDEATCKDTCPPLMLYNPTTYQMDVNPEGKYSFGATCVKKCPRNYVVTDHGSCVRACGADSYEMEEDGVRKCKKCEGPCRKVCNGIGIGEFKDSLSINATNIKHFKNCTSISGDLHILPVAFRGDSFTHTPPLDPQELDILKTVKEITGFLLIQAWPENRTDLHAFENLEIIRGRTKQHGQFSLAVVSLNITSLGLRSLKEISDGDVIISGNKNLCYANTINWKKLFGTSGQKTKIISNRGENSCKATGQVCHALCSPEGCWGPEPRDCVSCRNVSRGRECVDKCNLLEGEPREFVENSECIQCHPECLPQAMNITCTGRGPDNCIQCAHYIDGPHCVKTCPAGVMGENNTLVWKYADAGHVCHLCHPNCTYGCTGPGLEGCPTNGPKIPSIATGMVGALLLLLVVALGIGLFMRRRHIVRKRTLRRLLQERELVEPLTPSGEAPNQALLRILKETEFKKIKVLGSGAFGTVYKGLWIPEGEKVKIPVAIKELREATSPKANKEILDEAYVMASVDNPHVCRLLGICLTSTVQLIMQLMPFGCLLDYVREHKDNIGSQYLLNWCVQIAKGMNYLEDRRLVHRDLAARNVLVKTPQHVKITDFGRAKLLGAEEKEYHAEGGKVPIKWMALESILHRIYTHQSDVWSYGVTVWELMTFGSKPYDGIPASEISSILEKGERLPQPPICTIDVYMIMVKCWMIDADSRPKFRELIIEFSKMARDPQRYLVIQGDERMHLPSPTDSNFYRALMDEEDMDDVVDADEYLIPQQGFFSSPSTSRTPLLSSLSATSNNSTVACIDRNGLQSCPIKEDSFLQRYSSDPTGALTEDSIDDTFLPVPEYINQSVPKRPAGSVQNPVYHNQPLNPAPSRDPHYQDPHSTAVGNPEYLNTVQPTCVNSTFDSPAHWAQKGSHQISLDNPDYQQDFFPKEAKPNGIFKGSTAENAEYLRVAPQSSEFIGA
Chain of Putative phosphatidylinositol 4-kinase alpha-like protein P2 (Homo sapiens) (A4QPH2 whole entry): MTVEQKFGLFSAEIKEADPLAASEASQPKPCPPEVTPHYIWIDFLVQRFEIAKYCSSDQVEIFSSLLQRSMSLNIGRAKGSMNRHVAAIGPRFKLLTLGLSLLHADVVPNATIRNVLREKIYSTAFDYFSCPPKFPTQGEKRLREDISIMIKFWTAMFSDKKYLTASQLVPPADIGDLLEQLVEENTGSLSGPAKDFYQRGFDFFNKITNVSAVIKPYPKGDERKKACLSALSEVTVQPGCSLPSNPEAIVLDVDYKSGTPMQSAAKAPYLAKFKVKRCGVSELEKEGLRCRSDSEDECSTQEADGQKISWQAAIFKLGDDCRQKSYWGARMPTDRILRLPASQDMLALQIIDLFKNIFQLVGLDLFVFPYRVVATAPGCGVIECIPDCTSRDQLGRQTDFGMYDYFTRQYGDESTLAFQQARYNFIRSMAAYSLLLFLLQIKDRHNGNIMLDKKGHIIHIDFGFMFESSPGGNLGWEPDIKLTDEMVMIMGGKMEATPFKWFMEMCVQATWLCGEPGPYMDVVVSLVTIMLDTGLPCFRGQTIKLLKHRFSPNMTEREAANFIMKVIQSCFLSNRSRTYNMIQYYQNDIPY
Chain of Myosin-IIIb (Homo sapiens) (Q8WXR4 whole entry): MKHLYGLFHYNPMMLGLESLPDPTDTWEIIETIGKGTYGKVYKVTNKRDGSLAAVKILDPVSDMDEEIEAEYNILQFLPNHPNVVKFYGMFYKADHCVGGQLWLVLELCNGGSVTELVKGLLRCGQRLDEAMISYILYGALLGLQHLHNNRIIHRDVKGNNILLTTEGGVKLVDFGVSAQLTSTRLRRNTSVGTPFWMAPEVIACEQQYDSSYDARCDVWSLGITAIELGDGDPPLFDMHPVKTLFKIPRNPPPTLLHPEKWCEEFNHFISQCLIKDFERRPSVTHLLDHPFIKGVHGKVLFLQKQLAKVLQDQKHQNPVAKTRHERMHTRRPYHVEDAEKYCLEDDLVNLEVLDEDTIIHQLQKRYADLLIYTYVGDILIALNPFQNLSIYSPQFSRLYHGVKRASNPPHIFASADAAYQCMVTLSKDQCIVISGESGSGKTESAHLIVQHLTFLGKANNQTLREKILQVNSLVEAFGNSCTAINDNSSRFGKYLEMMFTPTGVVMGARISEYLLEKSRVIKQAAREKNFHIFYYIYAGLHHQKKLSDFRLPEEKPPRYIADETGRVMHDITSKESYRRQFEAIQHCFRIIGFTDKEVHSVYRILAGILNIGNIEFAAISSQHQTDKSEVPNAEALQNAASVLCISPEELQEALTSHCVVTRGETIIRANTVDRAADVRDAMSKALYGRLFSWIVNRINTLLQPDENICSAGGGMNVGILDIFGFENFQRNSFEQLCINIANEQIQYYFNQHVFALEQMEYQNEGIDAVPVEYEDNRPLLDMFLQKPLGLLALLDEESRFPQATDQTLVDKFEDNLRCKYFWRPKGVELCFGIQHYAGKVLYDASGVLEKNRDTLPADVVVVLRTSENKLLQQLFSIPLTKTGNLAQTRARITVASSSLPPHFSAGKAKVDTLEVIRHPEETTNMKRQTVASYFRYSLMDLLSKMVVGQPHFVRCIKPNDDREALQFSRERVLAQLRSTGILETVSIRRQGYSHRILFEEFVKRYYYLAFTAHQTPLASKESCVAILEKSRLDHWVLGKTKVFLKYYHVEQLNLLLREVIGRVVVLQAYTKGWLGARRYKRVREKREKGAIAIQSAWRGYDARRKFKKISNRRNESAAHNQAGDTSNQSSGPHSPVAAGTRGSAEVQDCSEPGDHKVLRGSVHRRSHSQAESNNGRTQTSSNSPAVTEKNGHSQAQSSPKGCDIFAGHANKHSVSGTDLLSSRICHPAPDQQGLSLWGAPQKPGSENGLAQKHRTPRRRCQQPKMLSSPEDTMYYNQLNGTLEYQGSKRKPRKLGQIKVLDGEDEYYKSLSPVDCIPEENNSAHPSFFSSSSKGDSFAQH
Chain of Cyclin-dependent kinase 7 (Homo sapiens) (P50613 whole entry): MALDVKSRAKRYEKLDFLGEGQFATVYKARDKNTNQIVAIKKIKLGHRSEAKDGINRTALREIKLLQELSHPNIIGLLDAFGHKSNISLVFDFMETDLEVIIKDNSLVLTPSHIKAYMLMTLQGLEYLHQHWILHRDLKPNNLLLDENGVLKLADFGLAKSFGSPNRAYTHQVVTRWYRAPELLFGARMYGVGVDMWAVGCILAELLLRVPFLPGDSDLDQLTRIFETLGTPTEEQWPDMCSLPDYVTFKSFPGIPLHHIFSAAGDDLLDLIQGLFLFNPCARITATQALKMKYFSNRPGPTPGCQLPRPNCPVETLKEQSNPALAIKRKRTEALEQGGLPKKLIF
Chain of Tyrosine-protein kinase Blk (Homo sapiens) (P51451 2-505 limits assumed): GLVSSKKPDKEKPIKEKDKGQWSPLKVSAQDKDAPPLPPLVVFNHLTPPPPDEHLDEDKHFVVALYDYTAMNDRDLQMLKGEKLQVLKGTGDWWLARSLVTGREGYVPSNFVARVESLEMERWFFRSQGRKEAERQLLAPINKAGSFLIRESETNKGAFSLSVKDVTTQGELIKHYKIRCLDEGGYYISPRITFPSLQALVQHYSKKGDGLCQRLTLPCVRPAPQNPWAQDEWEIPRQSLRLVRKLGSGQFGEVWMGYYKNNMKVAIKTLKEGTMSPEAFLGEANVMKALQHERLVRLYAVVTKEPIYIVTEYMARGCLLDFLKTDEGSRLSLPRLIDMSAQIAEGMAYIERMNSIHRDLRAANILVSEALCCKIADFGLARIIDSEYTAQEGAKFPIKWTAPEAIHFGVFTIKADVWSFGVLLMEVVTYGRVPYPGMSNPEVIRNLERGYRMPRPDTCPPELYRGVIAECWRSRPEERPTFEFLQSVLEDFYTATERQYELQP

SMILES: CCN1CCN(Cc2ccc(NC(=O)c3ccc(C)c(Oc4ccnc5[nH]ccc45)c3)cc2C(F)(F)F)CC1
- inhibition [1]: inactive
- inhibition [2]: inactive
- inhibition [3]: 4.8%
- inhibition [4]: 75.4%
- inhibition [5]: 0.2%
- inhibition [6]: 0.9%
- percent of control [7]: 5.1%
- percent of control [8]: 0%

SMILES: CCN1CCN(Cc2ccc(NC(=O)c3ccc(C)c(/C=C/c4cnc5[nH]ccc5c4OC)c3)cc2C(F)(F)F)CC1
- inhibition [9]: 100%
- inhibition [10]: 19%
- inhibition [11]: -8.9%
- inhibition [12]: -8%
- inhibition [13]: -7.6%
- inhibition [14]: 11.4%
- residual activity [15]: 0.25%
- percent of control [16]: 5.4%

SMILES: CNc1cc(Oc2cc(C(=O)Nc3cc(N4CCN(C)CC4)cc(C(F)(F)F)c3)ccc2C)ncn1
- inhibition [17]: -1.8%
- inhibition [18]: 2.6%
- inhibition [19]: 44.2%
